# Measured values published in ChEMBL document CHEMBL5724801, “EUbOPEN Chemogenomics Library - Multiplex” (2024).
# Values joined by “and” are separate entries in the source; they are usually repeats but may differ in a detail not shown here. Identical values can stand only once.
# Tested on: Fibroblast
# Assay: Multiplex assay against human fibroblast
# Type: toxicity, cell-based
# Outline: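 Tubulin, mitochondrial-mass and membrane-permeability phenotypes are per cents of healthy-nucleus cells. Cells were gated by CellPathfinder machine learning into Hoechst high-intensity objects or normal cells, normal cells into healthy, pyknosed or fragmented nuclei, and pyknosed cells into mitotic or apoptotic. Before that, live cells stained at seeding with Hoechst33342, BioTracker Green Microtubule Cytoskeleton Dye, MitoTracker Red and Annexin V Alexa Fluor 680 were imaged on a CQ1 microscope at 37°C and 5% CO2 after compound addition.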
# [1] = 12 h, 1 µM, compound concentration 1 uM
# [2] = 12 h, 10 µM, compound concentration 10 uM
# [3] = 24 h, 1 µM, compound concentration 1 uM
# [4] = 24 h, 10 µM, compound concentration 10 uM
# [5] = 48 h, 1 µM, compound concentration 1 uM
# [6] = 48 h, 10 µM, compound concentration 10 uM
smiles,measurement,setting,value
CN1CCN(c2cc(-c3ccccc3)nc(N)n2)CC1,Population Apoptotic (%),[1],47% and 37%
same,Population Fragmented Nuclei (%),[1],15% and 28%
same,Population Healthy Nuclei (%),[1],68% and 45%
same,Population Hoechst High Intensity Objects (%),[1],2% and 5%
same,Population Membrane Permeable-Phenotype (%),[1],1% and 11%
same,Population Mitochondria Different-Phenotype (%),[1],10% and 11%
same,Population Mitotic Cells (%),[1],52% and 62%
same,Population Normal (%),[1],97% and 94%
same,Population Pyknosed Nuclei (%),[1],15% and 26%
same,Population Tubulin-Different-Phenotype (%),[1],25% and 66%
same,Total Cell Count,[1],135 and 97
same,Population Apoptotic (%),[2],48% and 36%
same,Population Fragmented Nuclei (%),[2],16% and 40%
same,Population Healthy Nuclei (%),[2],67% and 36%
same,Population Hoechst High Intensity Objects (%),[2],2% and 7%
same,Population Membrane Permeable-Phenotype (%),[2],0% and 10%
same,Population Mitochondria Different-Phenotype (%),[2],6% and 12%
same,Population Mitotic Cells (%),[2],51% and 64%
same,Population Normal (%),[2],97% and 92%
same,Population Pyknosed Nuclei (%),[2],15% and 22%
same,Population Tubulin-Different-Phenotype (%),[2],44% and 67%
same,Total Cell Count,[2],216 and 118
same,Population Apoptotic (%),[3],75% and 47%
same,Population Fragmented Nuclei (%),[3],17% and 36%
same,Population Healthy Nuclei (%),[3],65% and 44%
same,Population Hoechst High Intensity Objects (%),[3],2%
same,Population Membrane Permeable-Phenotype (%),[3],1% and 8%
same,Population Mitochondria Different-Phenotype (%),[3],3% and 8%
same,Population Mitotic Cells (%),[3],25% and 52%
same,Population Normal (%),[3],97%
same,Population Pyknosed Nuclei (%),[3],16% and 18%
same,Population Tubulin-Different-Phenotype (%),[3],19% and 50%
same,Total Cell Count,[3],145 and 106
same,Population Apoptotic (%),[4],41% and 29%
same,Population Fragmented Nuclei (%),[4],12% and 33%
same,Population Healthy Nuclei (%),[4],70% and 43%
same,Population Hoechst High Intensity Objects (%),[4],2%
same,Population Membrane Permeable-Phenotype (%),[4],1% and 4%
same,Population Mitochondria Different-Phenotype (%),[4],6%
same,Population Mitotic Cells (%),[4],58% and 70%
same,Population Normal (%),[4],97%
same,Population Pyknosed Nuclei (%),[4],17% and 23%
same,Population Tubulin-Different-Phenotype (%),[4],41% and 64%
same,Total Cell Count,[4],213 and 107
same,Population Apoptotic (%),[5],70% and 50%
same,Population Fragmented Nuclei (%),[5],22% and 36%
same,Population Healthy Nuclei (%),[5],62% and 49%
same,Population Hoechst High Intensity Objects (%),[5],2% and 3%
same,Population Membrane Permeable-Phenotype (%),[5],0% and 2%
same,Population Mitochondria Different-Phenotype (%),[5],2% and 6%
same,Population Mitotic Cells (%),[5],30% and 50%
same,Population Normal (%),[5],97% and 96%
same,Population Pyknosed Nuclei (%),[5],15% and 14%
same,Population Tubulin-Different-Phenotype (%),[5],20% and 54%
same,Total Cell Count,[5],137 and 101
same,Population Apoptotic (%),[6],40% and 66%
same,Population Fragmented Nuclei (%),[6],26% and 50%
same,Population Healthy Nuclei (%),[6],58% and 39%
same,Population Hoechst High Intensity Objects (%),[6],3%
same,Population Membrane Permeable-Phenotype (%),[6],0% and 9%
same,Population Mitochondria Different-Phenotype (%),[6],0% and 9%
same,Population Mitotic Cells (%),[6],59% and 33%
same,Population Normal (%),[6],96%
same,Population Pyknosed Nuclei (%),[6],14% and 10%
same,Population Tubulin-Different-Phenotype (%),[6],31% and 60%
same,Total Cell Count,[6],227 and 114
Nc1nccc(-c2ccn3c(N)nccc23)n1,Population Apoptotic (%),[1],13.51% and 18.75%
same,Population Healthy Nuclei (%),[1],61.49% and 82.11%
same,Population Hoechst High Intensity Objects (%),[1],0%
same,Population Membrane Permeable-Phenotype (%),[1],5.05% and 4.47%
same,Population Mitochondria Different-Phenotype (%),[1],4.04% and 6.7%
same,Population Mitotic Cells (%),[1],86.49% and 81.25%
same,Population Normal (%),[1],100%
same,Population Pyknosed Nuclei (%),[1],22.98% and 14.68%
same,Population Tubulin-Different-Phenotype (%),[1],7.07% and 20.11%
same,Total Cell Count,[1],161 and 218
same,Population Apoptotic (%),[2],10.71% and 9.09%
same,Population Fragmented Nuclei (%),[2],8.62% and 3.03%
same,Population Healthy Nuclei (%),[2],75.29% and 82.68%
same,Population Hoechst High Intensity Objects (%),[2],0%
same,Population Membrane Permeable-Phenotype (%),[2],8.4% and 3.14%
same,Population Mitochondria Different-Phenotype (%),[2],6.87% and 7.33%
same,Population Mitotic Cells (%),[2],89.29% and 90.91%
same,Population Normal (%),[2],100%
same,Population Pyknosed Nuclei (%),[2],16.09% and 14.29%
same,Population Tubulin-Different-Phenotype (%),[2],9.16% and 16.75%
same,Total Cell Count,[2],174 and 231
same,Population Apoptotic (%),[3],15.56% and 14.81%
same,Population Fragmented Nuclei (%),[3],8.38% and 5.44%
same,Population Healthy Nuclei (%),[3],68.06% and 83.26%
same,Population Hoechst High Intensity Objects (%),[3],0%
same,Population Membrane Permeable-Phenotype (%),[3],0.77% and 2.51%
same,Population Mitochondria Different-Phenotype (%),[3],2.31% and 2.51%
same,Population Mitotic Cells (%),[3],84.44% and 85.19%
same,Population Normal (%),[3],100%
same,Population Pyknosed Nuclei (%),[3],23.56% and 11.3%
same,Population Tubulin-Different-Phenotype (%),[3],13.08% and 16.58%
same,Total Cell Count,[3],191 and 239
same,Population Apoptotic (%),[4],6.98% and 4.35%
same,Population Fragmented Nuclei (%),[4],9.95% and 3.5%
same,Population Healthy Nuclei (%),[4],69.67% and 87.55%
same,Population Hoechst High Intensity Objects (%),[4],0%
same,Population Membrane Permeable-Phenotype (%),[4],4.76% and 5.33%
same,Population Mitochondria Different-Phenotype (%),[4],5.44% and 2.22%
same,Population Mitotic Cells (%),[4],93.02% and 95.65%
same,Population Normal (%),[4],100%
same,Population Pyknosed Nuclei (%),[4],20.38% and 8.95%
same,Population Tubulin-Different-Phenotype (%),[4],16.33% and 21.33%
same,Total Cell Count,[4],211 and 257
same,Population Apoptotic (%),[5],22.73% and 26.09%
same,Population Fragmented Nuclei (%),[5],8.37% and 5.8%
same,Population Healthy Nuclei (%),[5],81.4% and 83.93%
same,Population Hoechst High Intensity Objects (%),[5],0%
same,Population Membrane Permeable-Phenotype (%),[5],1.14% and 3.72%
same,Population Mitochondria Different-Phenotype (%),[5],9.71% and 2.66%
same,Population Mitotic Cells (%),[5],77.27% and 73.91%
same,Population Normal (%),[5],100%
same,Population Pyknosed Nuclei (%),[5],10.23% and 10.27%
same,Total Cell Count,[5],215 and 224
same,Population Apoptotic (%),[6],23.53% and 19.05%
same,Population Fragmented Nuclei (%),[6],6.48% and 4.4%
same,Population Healthy Nuclei (%),[6],86.64% and 87.2%
same,Population Hoechst High Intensity Objects (%),[6],0%
same,Population Membrane Permeable-Phenotype (%),[6],1.87% and 1.83%
same,Population Mitotic Cells (%),[6],76.47% and 80.95%
same,Population Normal (%),[6],100%
same,Population Pyknosed Nuclei (%),[6],6.88% and 8.4%
same,Total Cell Count,[6],247 and 250
NCCc1cn(S(=O)(=O)c2c(Cl)nc3sccn23)c2ccccc12.O=C(O)C(=O)O,Population Apoptotic (%),[1],45%
same,Population Fragmented Nuclei (%),[1],20% and 34%
same,Population Healthy Nuclei (%),[1],65% and 37%
same,Population Hoechst High Intensity Objects (%),[1],4% and 3%
same,Population Membrane Permeable-Phenotype (%),[1],0% and 13%
same,Population Mitochondria Different-Phenotype (%),[1],5% and 8%
same,Population Mitotic Cells (%),[1],55% and 54%
same,Population Normal (%),[1],95% and 96%
same,Population Pyknosed Nuclei (%),[1],14% and 28%
same,Population Tubulin-Different-Phenotype (%),[1],40% and 62%
same,Total Cell Count,[1],146 and 170
same,Population Apoptotic (%),[2],78% and 57%
same,Population Fragmented Nuclei (%),[2],20% and 24%
same,Population Healthy Nuclei (%),[2],56% and 44%
same,Population Hoechst High Intensity Objects (%),[2],6%
same,Population Membrane Permeable-Phenotype (%),[2],0% and 5%
same,Population Mitochondria Different-Phenotype (%),[2],40% and 34%
same,Population Mitotic Cells (%),[2],21% and 42%
same,Population Normal (%),[2],93%
same,Population Pyknosed Nuclei (%),[2],22% and 30%
same,Population Tubulin-Different-Phenotype (%),[2],90% and 89%
same,Total Cell Count,[2],177 and 219
same,Population Apoptotic (%),[3],50% and 46%
same,Population Fragmented Nuclei (%),[3],21% and 35%
same,Population Healthy Nuclei (%),[3],64% and 44%
same,Population Hoechst High Intensity Objects (%),[3],3% and 4%
same,Population Membrane Permeable-Phenotype (%),[3],0% and 18%
same,Population Mitochondria Different-Phenotype (%),[3],13% and 11%
same,Population Mitotic Cells (%),[3],50% and 53%
same,Population Normal (%),[3],96% and 95%
same,Population Pyknosed Nuclei (%),[3],13% and 20%
same,Population Tubulin-Different-Phenotype (%),[3],42% and 70%
same,Total Cell Count,[3],156 and 166
same,Population Apoptotic (%),[4],77% and 72%
same,Population Fragmented Nuclei (%),[4],22% and 30%
same,Population Healthy Nuclei (%),[4],62% and 51%
same,Population Hoechst High Intensity Objects (%),[4],3% and 7%
same,Population Membrane Permeable-Phenotype (%),[4],0% and 5%
same,Population Mitochondria Different-Phenotype (%),[4],58% and 32%
same,Population Mitotic Cells (%),[4],22% and 27%
same,Population Normal (%),[4],96% and 92%
same,Population Pyknosed Nuclei (%),[4],14% and 18%
same,Population Tubulin-Different-Phenotype (%),[4],89% and 81%
same,Total Cell Count,[4],193 and 237
same,Population Apoptotic (%),[5],50% and 54%
same,Population Fragmented Nuclei (%),[5],27% and 38%
same,Population Healthy Nuclei (%),[5],63% and 47%
same,Population Hoechst High Intensity Objects (%),[5],4% and 6%
same,Population Membrane Permeable-Phenotype (%),[5],2% and 9%
same,Population Mitotic Cells (%),[5],50% and 45%
same,Population Normal (%),[5],95% and 93%
same,Population Pyknosed Nuclei (%),[5],9% and 14%
same,Population Tubulin-Different-Phenotype (%),[5],46% and 58%
same,Total Cell Count,[5],177 and 166
same,Population Apoptotic (%),[6],85% and 75%
same,Population Fragmented Nuclei (%),[6],22% and 31%
same,Population Healthy Nuclei (%),[6],65% and 59%
same,Population Hoechst High Intensity Objects (%),[6],7% and 3%
same,Population Membrane Permeable-Phenotype (%),[6],0% and 3%
same,Population Mitochondria Different-Phenotype (%),[6],43% and 24%
same,Population Mitotic Cells (%),[6],14% and 25%
same,Population Normal (%),[6],92% and 96%
same,Population Pyknosed Nuclei (%),[6],12% and 8%
same,Population Tubulin-Different-Phenotype (%),[6],92% and 74%
same,Total Cell Count,[6],189 and 241
